A word on the pKi: it is −log10 of the Ki, conventionally taken in molar units. Higher therefore signals a low Ki. As usually defined, the pIC50 is −log10 of the IC50, conventionally taken in molar units.

The target of assay [1] is T1, Adenosine receptor A1 (Homo sapiens, UniProt P30542).
T1 sequence (P30542 whole entry): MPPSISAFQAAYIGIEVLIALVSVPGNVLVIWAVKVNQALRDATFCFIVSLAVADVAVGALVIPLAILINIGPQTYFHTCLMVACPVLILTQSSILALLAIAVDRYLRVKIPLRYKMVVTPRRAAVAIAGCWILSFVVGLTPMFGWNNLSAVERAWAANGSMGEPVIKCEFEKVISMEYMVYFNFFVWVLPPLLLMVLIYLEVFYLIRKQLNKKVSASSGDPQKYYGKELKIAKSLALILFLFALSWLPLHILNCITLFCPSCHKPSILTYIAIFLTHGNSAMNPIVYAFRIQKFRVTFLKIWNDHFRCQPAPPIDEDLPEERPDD
As to the kind of experiment: Displacement of [3H]DPCPX from human A1AR expressed in CHO cells incubated for 50 mins by radioligand binding assay. The class given is cell-based. A general note: Displacement assays read how much labelled ligand stays bound in the presence of the test substance.

The target in assay [2] is T1, Adenosine receptor A1. As to the kind of experiment: Antagonist activity at human A1AR expressed in CHO-K1 cells assessed as reduction in NECA-induced inhibition of forskolin-stimulated cAMP accumulation incubated for 30 mins by fluorescence based assay. It counts as functional, cell-based. A digest of the protocol:
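CHO-K1 cells stably expressing human A1AR, grown in F12K + 10% FBS + 800 µg/ml hygromycin B at 37 ℃/5% CO2, resuspended in HBSS with 0.1% BSA, 20 mM HEPES, 100 nM IBMX; 8000 cells/well. Ten 3-fold compound dilutions; forskolin (8 µM) plus NECA (40 nM) added, 30 min at 37 ℃. HTRF cAMP detection (Eu3+ cryptate anti-cAMP, d2-cAMP), 1 h room temperature, read at 665/615 nm.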
For orientation: Changes in cAMP serve as a functional read-out for many G protein-coupled receptors.

The species entered for the next assay is Homo sapiens. Description: Selectivity index, ratio of Ki for human A1AR expressed in CHO cells to Ki for human A2AR expressed in CHO cells by radioligand binding assay. It counts as cell-based.
The target of a further assay is Adenosine receptor A2a (Homo sapiens, UniProt P29274). As to the kind of experiment: Displacement of [3H]ZM241385 from human A2AR expressed in CHO cells after 90 mins by radioligand binding assay. The class given is cell-based.
Chain of Adenosine receptor A2a (P29274 whole entry): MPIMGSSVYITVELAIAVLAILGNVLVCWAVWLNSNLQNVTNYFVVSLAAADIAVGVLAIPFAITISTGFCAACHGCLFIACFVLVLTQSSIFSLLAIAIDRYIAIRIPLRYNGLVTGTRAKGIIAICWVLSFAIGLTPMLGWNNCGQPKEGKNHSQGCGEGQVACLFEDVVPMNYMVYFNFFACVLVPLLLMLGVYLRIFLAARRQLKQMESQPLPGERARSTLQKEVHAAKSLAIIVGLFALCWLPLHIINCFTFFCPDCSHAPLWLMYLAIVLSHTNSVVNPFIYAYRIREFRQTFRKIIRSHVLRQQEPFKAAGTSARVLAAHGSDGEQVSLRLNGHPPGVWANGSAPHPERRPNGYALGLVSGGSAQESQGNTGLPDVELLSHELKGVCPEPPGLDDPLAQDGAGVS

pIC50, pKi: −log10 of the molar value.

`COc1ccc(/C=C/c2ccnc3nc(N4CCCCC4)[nH]c(=O)c23)cc1`: the negative logarithm of the Ki (pKi) on Adenosine receptor A1 [1] was 5.52.
Still for that read-out and setting: the result for `CCC(C(=O)n1nc(-c2ccccc2)nc1N)c1ccccc1` (stereo unspecified) reads 4.97.
Consider `O=C(Cn1cc(-c2ccccc2)c2ncn(C3CC3)c(=O)c21)NCc1ccc(F)cc1`, for which the pIC50 at Adenosine receptor A1 [2] is 5.55. Further, the Ratio Ki in the assay filed under Homo sapiens is 0.016. For the same molecule, the pKi at Adenosine receptor A1 [1] was 6.23; at Adenosine receptor A2a it was 4.44.
In the same order, the values of `C=CCn1c(SCc2ccccn2)nc2c([nH]c3ccccc32)c1=O` are 5.90, under 0.01, 6.15 and under 4.00.
At Adenosine receptor A1 [1], `CCCN(CCC)c1c(-c2ccccc2)c2cc(Cl)ccc2[nH]c1=O` gave a negative-log Ki (pKi) of 4.59.
Regarding `Cc1cc(=O)n2c(n1)NC(Nc1cccc(C)c1C)=NC2c1ccc(F)cc1` (stereo unspecified), on Adenosine receptor A1 [1], the negative logarithm of the Ki (pKi) is 5.49.
For the molecule `COc1ccc(-c2cc(-c3cccc(Br)c3)c(C#N)c(N)n2)cc1`, at Adenosine receptor A1 [2], the pIC50 was 5.73. The Ratio Ki in the assay listed under Homo sapiens stood at 0.006. Moreover, the negative-log Ki (pKi) at Adenosine receptor A1 [1] is 6.68; on Adenosine receptor A2a, 4.42.
In the same order, the values of `N#Cc1c(N)nc2c(c1-c1ccc3c(c1)OCO3)CCCC2` are 6.38, under 0.001, 7.13 and under 4.00.
In the same order, the values of `O=c1[nH]c(N2CCCC2)nc2nccc(-c3ccc(Cl)cc3)c12` are 5.83, under 0.01, 6.11 and under 4.00.
The matching figures for `Cc1ccc(C(=O)Nc2c(C(=O)NC3CCCC3)[nH]c3ccc(C)cc23)cc1`: 5.51, under 0.01, 6.29 and under 4.00.
On to `Oc1ccccc1Nc1nc(-c2ccccc2)c2cc(Cl)ccc2n1`, for which, at Adenosine receptor A1 [1], the pKi is 4.70.
On the same count and under the same terms, the result for `O=C1CC(C(=O)Nc2ccccc2)c2c(nc(SCc3ccccc3F)[nH]c2=O)N1` (stereo unspecified) reads 5.14; that for `Cc1cc(C)nc(Nc2nc(-c3ccccc3)c3ccc(Cl)cc3n2)n1`, 5.16.
The same measure, in the same setting: the result for `CC(C)CN1C(=O)/C(=C/c2c(NCCc3ccccc3)nc3ccccn3c2=O)SC1=S` reads 4.87; that for `Cc1ccc(C2=CC(c3ccccc3Cl)n3nc(CCCO)nc3N2)cc1` (stereo unspecified), 4.73; that for `COc1ccccc1CNC(=O)c1cc(Nc2ccccc2C)nc2ccccc12`, 5.95.
Still for that read-out and setting: the result for `CCOC(=O)N1CCN(c2cc(NC3CCCCC3)c3c4c(onc24)-c2ccccc2C3=O)CC1` reads 4.71; that for `CC(C)C(=O)Nc1nc2n(n1)C(c1ccccc1Cl)C=C(c1ccccc1)N2` (stereo unspecified), 4.49.

(Values after ChEMBL document CHEMBL4414680, “Identification of new potent A1 adenosine receptor antagonists using a multistage virtual screening approach” (Eur J Med Chem, 2020).)
